In ChEMBL document CHEMBL4513216, “Probing the Open Global Health Chemical Diversity Library for Multistage-Active Starting Points for Next-Generation Antimalarials” (ACS Infect Dis, 2020) one finds cytotoxicity data, which are given here for 69 compounds.

The structures appear in SMILES notation.

The data set can be described thus: Toxicity liver stage against HepG2, at 10uM. The class given is cell-based. The arrangement: test concentration 10 uM, cell line HepG2-A16-CD81EGFP. The following applies: human, HepG2-A16-CD81EGFP cells; read-out: INHIBITION
A digest of the protocol:
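Uninfected HepG2-A16-CD81EGFP cells, 3 × 10^3 per well, 1536-well, plated on prespotted compound at 10 μM final, parasite-free screening media added to match infected plates; puromycin 10 μM positive, DMSO 0.5% negative; run in parallel with 48 h PbLuc assay at 37 °C, 5% CO2; viability by CellTiter-Glo luminescence, normalized to controls.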
As to `COC(=O)COn1c(SCC(=O)OC)nc2ccccc2c1=O`, the cytotoxicity at 10 µM is -8.38%. As for `CC(C)CS(=O)(=O)Nc1ccc([C@H]2OCC(=O)N[C@@H]2CO)cc1`, the cytotoxicity at 10 µM was 2.79%. Consider `CC[C@H]1CN2CC[C@H]1C[C@@H]2CNC(=O)Nc1cccc(C#N)c1`, for which the cytotoxicity at 10 µM was -0.201%. On to `CCOCCCNC(=O)C1(C)CCC(=O)N1c1cc(OC)ccc1OC` (centres undefined), for which the cytotoxicity at 10 µM was 0.957%.

With `Cc1ccc2snc(C(=O)N3CCN(C(=O)NCCC(C)C)CC3)c2c1`, the cytotoxicity at 10 µM was -0.964%. In the case of `CC(O)CN1CCC(=O)N(Cc2ccccc2)Cc2ccccc21` (centres undefined), the cytotoxicity at 10 µM is -3.37%. Regarding `COCC(O)CN1CCC(=O)N(CC=C(C)C)Cc2ccccc21` (centres undefined), the cytotoxicity at 10 µM is 1.87%. Turning to `O=c1c(NCCNCCO)c(N2CCN(Cc3ccccc3)CC2)c1=O`, the cytotoxicity at 10 µM is -5.9%. For `O=C(Cn1cnc2sccc2c1=O)NCCCc1nnc2ccccn12`, the cytotoxicity at 10 µM was found to be 5.84%. Under `COc1ccc(CCC(=O)NCc2cc(C)on2)cc1` stands -56.4%; under `COC(=O)CN1N=C(C(=O)N2CCCC2)S(=O)(=O)c2ccccc21`, -8.25%. For `COc1cc(OC)cc(C(=O)NCC(c2cccn2C)N2CCCC2)c1` (centres undefined), the cytotoxicity at 10 µM was 11.2%. The same measure for `COc1cccc(NC(=O)NCC(C)(O)CCSC)c1OC` (centres undefined): 0.253%; for `COCCN(Cc1ccoc1)C(=O)c1ccccc1OC`: 6.28%; for `FC1(F)CCNCC12CCN(c1ccccn1)C2` (centres undefined): -0.31%.

On to `Cc1nccc([C@@H]2C[C@H]3CN(S(=O)(=O)c4ccccc4)C[C@H]3O2)n1`, for which the cytotoxicity at 10 µM worked out at 1.32%.

Regarding `CC(C)CO[C@@H]1CC[C@H]2[C@H]1OCCN2S(=O)(=O)C1CC1`, the cytotoxicity at 10 µM turned out to be 4.04%.

`CC(=O)c1cn(CCC(=O)NCCC(=O)O)c2ccccc12`: the cytotoxicity at 10 µM was determined as 7.13%. For `CC(C)CC1SCC(=O)Nc2c1cnn2-c1ccc(F)cc1` (centres undefined), the cytotoxicity at 10 µM was determined as 6.82%. The same measure for `CCOC(=O)c1sc(NC(=O)CN(C)S(C)(=O)=O)c(C#N)c1C`: 16.6%; for `COCCO[C@H]1CCN(C(=O)c2cc(C)on2)[C@H]1Cc1ccccc1`: 8.22%; for `COc1ccc(CCNC(=O)Cn2ncc3c2c(C)nn3C)cc1`: 8.93%. On to `CC(CC(=O)c1ccccc1)NC(=O)c1ccon1` (centres undefined), for which the cytotoxicity at 10 µM was -10.7%.

With `Fc1cccnc1N1CCC(NCc2cccc3cn[nH]c23)C1` (centres undefined), the cytotoxicity at 10 µM was determined as 13.6%. The same measure for `Cn1cnc2cc(C(=O)NS(=O)(=O)c3ccc(F)cc3)ccc21`: -8.95%; for `OCCN1CCN(CCOCC(F)(F)F)CC1`: -4.47%; for `O=C(c1ccc(O)c(Cl)c1)N(Cc1ccncc1)C1CC1`: -8.99%.

As for `O=C(NC1CCS(=O)(=O)C1)c1sccc1-c1ccc(F)cc1` (centres undefined), the cytotoxicity at 10 µM stood at 8.14%. Under `COc1cccc(CNC(=O)C(c2cccc(F)c2)N2CCOCC2)c1` (centres undefined) stands -6.24%. The same measure for `Cc1ccc(CN(C)C(=O)CN2CC(n3cccn3)C2)o1`: -0.0582%. For `O=C(c1ccccc1)N1CCOC2CNCC[C@H]21` (some centres undefined), the cytotoxicity at 10 µM is -114%. Under `O=C(c1ccccc1)N1CCO[C@@H]2CNC[C@@H]21` stands -100%; under `CCOCC1CN(S(=O)(=O)C2CC2)Cc2nn(C)cc21` (centres undefined), -112%. Under `CCS(=O)(=O)N1CC[C@H](OC)[C@@H]1Cc1ccncc1` stands 5.43%; under `Cc1noc(C)c1CN1CC[C@H]2C[C@@H](c3nccs3)O[C@@H]2C1`, -5.33%. The same measure for `CCCc1cc(C(=O)N2Cc3cnc(C(C)(C)C)nc3C2)ccn1`: -0.807%. With `CC(C)[C@H](Nc1nc(C2CCCC2)nc2c1cnn2C)C(N)=O`, the cytotoxicity at 10 µM was -51.5%. The same measure for `CN1CCC(CNC(=O)CCSc2ccc3c(c2)OCCO3)C1` (centres undefined): -3.13%.

As for `Cc1ccccc1OCC(=O)N1CCOC2(CNCCOC2)C1` (centres undefined), the cytotoxicity at 10 µM is -2.96%.

With `Cn1ccnc1CN1C[C@@H](CN2CCCCCC2)[C@@H](CO)C1`, the cytotoxicity at 10 µM is -2.63%. The same measure for `O=C(O)[C@@H]1CN(Cc2c[nH]c(CC3CCCC3)n2)C[C@H]1c1ccccn1`: 3.86%. Under `CC(C)=CCN1C[C@@H](C(=O)O)C[C@H](C(=O)Nc2ccc(C)nc2)C1` stands 5.67%; under `COc1ccc(Cn2cc(C(=O)N(C)CCN(C)C)nn2)cc1`, 7.13%.

On to `O=C(O)COc1ccc(CN2CCCC(CCc3ccccc3)C2)cc1` (centres undefined), for which the cytotoxicity at 10 µM is 12.1%. The same measure for `COCCCN1C(=O)CC[C@H]2CN(c3cnc4ccccc4n3)CC[C@H]21`: 5.77%; for `CCc1cc(CN(Cc2cccnc2)C2CN3CCC2CC3)on1` (centres undefined): 2.09%; for `O=C(Nc1ccccc1)c1cc2n(n1)CCCN(C(=O)c1ccc[nH]1)C2`: 3.99%. The same measure for `Cc1cc(CN(C)C(=O)C2CC(=O)N(Cc3cccnc3)C2)on1` (centres undefined): 2.95%; for `CCC(C(=O)NCc1ccncc1)N(c1ccccc1)S(C)(=O)=O` (centres undefined): -1.17%. The same measure for `Cc1oc(-c2ccsc2)nc1CN1CC[C@@H]2CCCC[C@H]2C1`: 7.16%; for `NC(=O)c1csc(N2CCCC(c3n[nH]c(=O)n3-c3ccccc3)C2)n1` (centres undefined): 8.84%. As for `Cc1nonc1CN(C)CC1(O)CCCN(CCC2CCCCC2)C1=O` (centres undefined), the cytotoxicity at 10 µM came to 49.4%.

Take `COCCN1CCN(Cc2ccc(F)c(C)c2)[C@H]2CS(=O)(=O)C[C@H]21`: the cytotoxicity at 10 µM was -25.5%. The same measure for `Cc1cccnc1CNCC1(O)CCCN(Cc2ccc(F)cc2)C1=O` (centres undefined): -12.3%; for `Cc1ccc(NC2CCN(C(=O)Cc3c(C)noc3C)CC2)nn1`: -8.13%. The same measure for `Cc1nc(C)n(CC2CCCCN2Cc2nc(-c3ccoc3)no2)n1` (centres undefined): 1.98%. As for `Cc1nn(-c2ccccc2)nc1C(=O)N1CCCC1c1cnn(C)c1` (centres undefined), the cytotoxicity at 10 µM is -0.857%. The same measure for `O=C(c1cccc2c1OCO2)N1CCCC(n2cccn2)C1` (centres undefined): -8.72%.

With `Cc1csc(C(Cc2ccsc2)NC(=O)CN(C)Cc2ccccn2)n1` (centres undefined), the cytotoxicity at 10 µM turned out to be 0.258%. Under `CN(C)CCN1CCCC12CCCN(C(=O)c1cccnc1)C2` (centres undefined) stands -0.95%. Under `Cc1ccc2c(n1)N(Cc1csc(C)n1)CCN(C1CCOC1)C2` (centres undefined) stands 9.28%; under `O=C(NC1CC1)C1=CC2(CCN(CCO)CC2)c2ccccc21`, 1.41%. Under `CC(C)NC(=O)[C@H]1C[C@@H]2[C@@H](C1)OCCN2Cc1cccnc1` stands 2.39%; under `CS(=O)(=O)N1CCCC12CCN(Cc1nccs1)CC2`, 8.1%. Turning to `Cc1cccc(CN2CCc3onc(CO)c3C2)n1`, the cytotoxicity at 10 µM is 6.81%.

Regarding `c1cnc(N2CCC3(CCN(CC4CCCC4)CC3)C2)nc1`, the cytotoxicity at 10 µM stood at 0.845%. Consider `COc1cccc(CN2C[C@@H]3COC[C@]3(COCc3ccncc3)C2)c1`, for which the cytotoxicity at 10 µM was determined as 3.52%. Consider `CC(C)NC(=O)N1CC[C@@H](N(C)C)[C@@H]1Cc1ccncc1`, for which the cytotoxicity at 10 µM came to 5.53%. `CCc1cnc(N2C[C@@H]3C[C@H](C(=O)N4CCOCC4)[C@H](C2)O3)nc1`: the cytotoxicity at 10 µM is -104%.
